In ChEMBL document CHEMBL3632518, “Synthesis and anti-HCV determinant motif identification in pyranone carboxamide scaffold” (Bioorg Med Chem Lett, 2015):

How the values were obtained:
[1] = tested on: Hepatitis C virus; assay: Antiviral activity against HCV genotype 1b infected in human HuH7 cells after 3 days by luciferase reporter gene assay; format: functional, organism-based, Hepacivirus hominis; conditions: Huh-7, 72 h
Summary of the method: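 Huh-7 cells carrying self-replicating subgenomic genotype 1b HCV replicon with luciferase reporter (LucNeo#2), kept in DMEM high glucose plus 10% heat-inactivated FBS and 1 mg/ml G418. Seeded at 5×10^3 cells/well without G418 with various compound concentrations (DMSO stocks, 20 mM or higher); 37°C, 3 days. Cells PBS-washed, lysed, luciferase read by luminometer. EC50 from inhibition of luciferase activity.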

[2] = Cytotoxicity against human HuH7 cells after 3 days by tetrazolium dye method; format: cell-based, Huh-7
Summary of the method: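 LucNeo#2 replicon-bearing Huh-7 cells, 5×10^3 cells/well, grown without G418 with various compound concentrations at 37°C for 3 days. Viable cell number measured by water-soluble tetrazolium dye (Tetracolor One) method. CC50 taken as concentration reducing viable cell number by 50%.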

O=C(NCCO)c1c(N2CCCCC2)cc(-c2ccc(F)cc2)oc1=O
EC50 [1]: > 100 µM
CC50 at 72 h [2]: > 100 µM

COc1ccccc1NC(=O)c1c(NO)cc(-c2ccccc2)oc1=O
EC50 [1]: 0.35 µM
CC50 at 72 h [2]: > 20 µM

COc1cccc(NC(=O)c2c(NO)cc(-c3ccccc3)oc2=O)c1
EC50 [1]: 0.63 µM
CC50 at 72 h [2]: > 20 µM

CCOc1ccccc1NC(=O)c1c(NO)cc(-c2ccccc2)oc1=O
EC50 [1]: 1.1 µM
CC50 at 72 h [2]: > 20 µM

O=C(Nc1cccc(C(F)(F)F)c1)c1c(NO)cc(-c2ccccc2)oc1=O
EC50 [1]: 1.2 µM
CC50 at 72 h [2]: 19 µM

Nc1ccccc1NC(=O)c1c(NO)cc(-c2ccccc2)oc1=O
EC50 [1]: 0.48 µM
CC50 at 72 h [2]: > 20 µM

O=C(Nc1ccccc1O)c1c(NO)cc(-c2ccccc2)oc1=O
EC50 [1]: 1.7 µM
CC50 at 72 h [2]: 14 µM

O=C(Nc1cc([N+](=O)[O-])ccc1O)c1c(NO)cc(-c2ccccc2)oc1=O
EC50 [1]: 3.5 µM
CC50 at 72 h [2]: > 20 µM

O=C(NC1CCCCC1)c1c(NO)cc(-c2ccccc2)oc1=O
EC50 [1]: 2.3 µM
CC50 at 72 h [2]: 10.5 µM

O=C(NC1CC1)c1c(NO)cc(-c2ccc(F)cc2)oc1=O
EC50 [1]: 3.3 µM
CC50 at 72 h [2]: > 20 µM

O=C(NC1CCCCC1)c1c(NO)cc(-c2ccc(F)cc2)oc1=O
EC50 [1]: 3.2 µM
CC50 at 72 h [2]: 11.4 µM

O=C(NC1CC1)c1c(NO)cc(-c2ccc(Cl)cc2)oc1=O
EC50 [1]: 2.9 µM
CC50 at 72 h [2]: 12.8 µM

O=C(NC1CCCCC1)c1c(NO)cc(-c2ccc(Cl)cc2)oc1=O
EC50 [1]: 2.2 µM
CC50 at 72 h [2]: 8.8 µM

Cc1ccc(-c2cc(NO)c(C(=O)NC3CCCCC3)c(=O)o2)cc1
EC50 [1]: 5 µM
CC50 at 72 h [2]: 10.1 µM

COc1ccc(-c2cc(NO)c(C(=O)NC3CCCCC3)c(=O)o2)cc1
EC50 [1]: 4.1 µM
CC50 at 72 h [2]: 13.9 µM

O=C(Nc1ccccc1)c1c(NO)cc(-c2cccs2)oc1=O
EC50 [1]: 1.3 µM
CC50 at 72 h [2]: > 20 µM

O=C(Nc1ccc(F)cc1)c1c(NO)cc(-c2cccs2)oc1=O
EC50 [1]: 0.65 µM
CC50 at 72 h [2]: > 20 µM

O=C(Nc1ccc(Cl)cc1)c1c(NO)cc(-c2cccs2)oc1=O
EC50 [1]: 3.8 µM
CC50 at 72 h [2]: > 20 µM

O=C(Nc1ccc(Br)cc1)c1c(NO)cc(-c2cccs2)oc1=O
EC50 [1]: 6 µM
CC50 at 72 h [2]: > 20 µM

Cc1ccccc1NC(=O)c1c(NO)cc(-c2cccs2)oc1=O
EC50 [1]: 0.59 µM
CC50 at 72 h [2]: > 20 µM

Cc1cccc(NC(=O)c2c(NO)cc(-c3cccs3)oc2=O)c1
EC50 [1]: 0.47 µM
CC50 at 72 h [2]: > 20 µM

Cc1ccc(NC(=O)c2c(NO)cc(-c3cccs3)oc2=O)cc1
EC50 [1]: 0.39 µM
CC50 at 72 h [2]: > 20 µM

COc1ccc(NC(=O)c2c(NO)cc(-c3cccs3)oc2=O)cc1
EC50 [1]: 0.2 µM
CC50 at 72 h [2]: > 20 µM

O=C(Nc1cccc(C(F)(F)F)c1)c1c(NO)cc(-c2cccs2)oc1=O
EC50 [1]: 1.8 µM
CC50 at 72 h [2]: 11 µM

Nc1ccccc1NC(=O)c1c(NO)cc(-c2cccs2)oc1=O
EC50 [1]: 0.25 µM
CC50 at 72 h [2]: > 20 µM

CCOc1ccccc1NC(=O)c1c(NCCO)cc(-c2ccccc2)oc1=O
EC50 [1]: > 20 µM
CC50 at 72 h [2]: > 20 µM

O=C(Nc1ccccc1O)c1c(NCCO)cc(-c2ccccc2)oc1=O
EC50 [1]: > 20 µM
CC50 at 72 h [2]: > 20 µM

O=C(Nc1ccccc1)c1c(NCCO)cc(-c2cccc(Br)c2)oc1=O
EC50 [1]: > 20 µM
CC50 at 72 h [2]: > 20 µM

O=C(Nc1ccc(F)cc1)c1c(NCCO)cc(-c2cccc(Br)c2)oc1=O
EC50 [1]: 5.5 µM
CC50 at 72 h [2]: > 20 µM

O=C(Nc1ccc(Cl)cc1)c1c(NCCO)cc(-c2cccc(Br)c2)oc1=O
EC50 [1]: 7.1 µM
CC50 at 72 h [2]: 17 µM

O=C(Nc1ccc(Br)cc1)c1c(NCCO)cc(-c2cccc(Br)c2)oc1=O
EC50 [1]: 13 µM
CC50 at 72 h [2]: > 20 µM

COc1ccccc1NC(=O)c1c(NCCO)cc(-c2cccc(Br)c2)oc1=O
EC50 [1]: 6 µM
CC50 at 72 h [2]: > 20 µM

CCOc1ccccc1NC(=O)c1c(NCCO)cc(-c2cccc(Br)c2)oc1=O
EC50 [1]: > 20 µM
CC50 at 72 h [2]: > 20 µM

O=C(Nc1ccc(Cl)cc1)c1c(NCCO)cc(-c2ccc(Br)cc2)oc1=O
EC50 [1]: 10 µM
CC50 at 72 h [2]: > 20 µM

O=C(Nc1ccc(Br)cc1)c1c(NCCO)cc(-c2ccc(Br)cc2)oc1=O
EC50 [1]: 14.4 µM
CC50 at 72 h [2]: > 20 µM

COc1ccccc1NC(=O)c1c(NCCO)cc(-c2ccc(Br)cc2)oc1=O
EC50 [1]: > 20 µM
CC50 at 72 h [2]: > 20 µM

COc1cccc(NC(=O)c2c(NCCO)cc(-c3ccc(Br)cc3)oc2=O)c1
EC50 [1]: > 20 µM
CC50 at 72 h [2]: > 20 µM

COc1ccc(NC(=O)c2c(NCCO)cc(-c3ccc(Br)cc3)oc2=O)cc1
EC50 [1]: 14 µM
CC50 at 72 h [2]: > 20 µM

CCOc1ccccc1NC(=O)c1c(NCCO)cc(-c2ccc(Br)cc2)oc1=O
EC50 [1]: > 20 µM
CC50 at 72 h [2]: > 20 µM

O=C(NCCBr)c1c(NCCO)cc(-c2cccs2)oc1=O
EC50 [1]: 15 µM
CC50 at 72 h [2]: > 20 µM

COc1ccccc1NC(=O)c1c(NCCO)cc(-c2cccs2)oc1=O
EC50 [1]: > 20 µM
CC50 at 72 h [2]: > 20 µM

COc1cccc(NC(=O)c2c(NCCO)cc(-c3cccs3)oc2=O)c1
EC50 [1]: > 20 µM
CC50 at 72 h [2]: > 20 µM

CCOc1ccccc1NC(=O)c1c(NCCO)cc(-c2cccs2)oc1=O
EC50 [1]: 5.1 µM
CC50 at 72 h [2]: 10 µM

CONc1cc(-c2ccc(C)cc2)oc(=O)c1C(=O)NCCCO
EC50 [1]: > 100 µM
CC50 at 72 h [2]: > 100 µM

CCC[C@H](NC(=O)[C@@H]1[C@H]2CCC[C@H]2CN1C(=O)[C@@H](NC(=O)[C@@H](NC(=O)c1cnccn1)C1CCCCC1)C(C)(C)C)C(=O)C(=O)NC1CC1 [TELAPREVIR]
EC50 [1]: 0.36 µM
CC50 at 72 h [2]: > 20 µM
